From paper PMC10251802 (Journal of Enzyme Inhibition and Medicinal Chemistry, 2023) come the findings set out here.

The subject of one data set is A549. Kind of data set: MTT anti-proliferative assay, A549. The class given is cell-based, human. (Formazan colour is commonly taken as a measure of viable cells.)
The next data set has as its system MCF-7. As to the kind of experiment: MTT anti-proliferative assay, MCF-7. The class given is cell-based, human.
The next data set addresses EGFR^WT (Homo sapiens, UniProt P00533). As to the kind of experiment: EGFR^WT kinase inhibition. Type of data set: biochemical.
In the next data set the target is EGFR^T790M (Homo sapiens, UniProt P00533, T790M). Kind of data set: EGFR^T790M kinase inhibition. Type of data set: biochemical.
Sequence of EGFR^T790M (P00533 25-1210 T790M): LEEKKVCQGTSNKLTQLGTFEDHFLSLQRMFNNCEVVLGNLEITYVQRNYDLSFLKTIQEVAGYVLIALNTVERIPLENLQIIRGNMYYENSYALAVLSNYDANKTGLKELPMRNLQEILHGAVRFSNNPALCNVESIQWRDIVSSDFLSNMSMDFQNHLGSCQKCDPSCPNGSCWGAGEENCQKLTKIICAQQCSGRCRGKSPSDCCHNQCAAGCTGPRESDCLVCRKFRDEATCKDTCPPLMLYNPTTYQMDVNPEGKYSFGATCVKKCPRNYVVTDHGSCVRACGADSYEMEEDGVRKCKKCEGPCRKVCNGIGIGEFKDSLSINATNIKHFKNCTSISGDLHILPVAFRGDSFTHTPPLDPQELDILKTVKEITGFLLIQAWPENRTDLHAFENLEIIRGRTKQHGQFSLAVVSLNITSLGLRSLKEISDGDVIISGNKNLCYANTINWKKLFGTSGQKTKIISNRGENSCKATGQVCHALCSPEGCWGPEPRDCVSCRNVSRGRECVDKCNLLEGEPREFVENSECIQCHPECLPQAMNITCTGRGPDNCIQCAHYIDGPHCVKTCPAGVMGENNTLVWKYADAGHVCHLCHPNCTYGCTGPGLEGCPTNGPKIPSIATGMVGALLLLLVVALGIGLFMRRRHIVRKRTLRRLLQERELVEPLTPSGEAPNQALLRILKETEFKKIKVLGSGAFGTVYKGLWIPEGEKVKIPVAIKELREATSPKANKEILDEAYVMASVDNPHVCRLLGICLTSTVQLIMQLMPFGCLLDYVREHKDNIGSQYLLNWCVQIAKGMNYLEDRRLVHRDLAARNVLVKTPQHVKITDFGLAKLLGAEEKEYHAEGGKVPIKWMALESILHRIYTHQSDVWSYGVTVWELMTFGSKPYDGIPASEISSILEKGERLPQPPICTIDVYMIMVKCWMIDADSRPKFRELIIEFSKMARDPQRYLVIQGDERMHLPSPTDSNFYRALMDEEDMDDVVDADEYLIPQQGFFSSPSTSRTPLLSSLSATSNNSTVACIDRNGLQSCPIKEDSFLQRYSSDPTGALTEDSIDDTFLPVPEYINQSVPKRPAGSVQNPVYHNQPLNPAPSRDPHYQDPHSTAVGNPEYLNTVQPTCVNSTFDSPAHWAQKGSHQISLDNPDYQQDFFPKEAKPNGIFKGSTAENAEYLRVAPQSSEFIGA
The test system of data set [1] is A549 cells. Kind of data set: Cell cycle analysis by flow cytometry. The class given is cell-based, human. The note with it: A549, 17.79 µM, 72 h. The method in brief:
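A549 cells were exposed to the test compound at 17.79 μM for 72 h, with untreated A549 cells as comparator. Cell-cycle distribution was read by flow cytometry as the percentage of the population in Sub-G1, G1, S and G2/M phases.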
A general note: Flow cytometry measures light scatter and fluorescence of single cells or particles in a stream.

The subject of data set [2] is A549 cells. As to the kind of experiment: Apoptosis analysis, Annexin-V/propidium iodide staining. Type of data set: cell-based, human. The note with it: A549, 17.79 µM, 72 h. In outline: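 Annexin-V-FITC/propidium iodide double staining of A549 cells exposed to the test compound (17.79 μM, 72 h), analysed by flow cytometry.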
In the next data set the test system is BAX and Bcl-2 genes. As to the kind of experiment: BAX and Bcl-2 gene expression by quantitative RT-PCR. The note with it: A549, 17.79 µM, 72 h. The class given is cell-based, human.
For the next data set, the system named is WI-38. As to the kind of experiment: Safety assay. The note with it: for IC50: Homo sapiens, WI-38, read-out: Cell lines IC50 WI-38.
Setting [3] is: Homo sapiens, A549, read-out: Cell lines IC50 A549.
[4] abbreviates: Homo sapiens, MCF7, read-out: Cell lines IC50 MCF-7.

“And” between values parts separate entries of the source, which are not always exact repeats. Equal values may be shown once. Read-outs that look alike come from different tables or passages of the source.

Sequence of EGFR^WT (P00533 25-1210): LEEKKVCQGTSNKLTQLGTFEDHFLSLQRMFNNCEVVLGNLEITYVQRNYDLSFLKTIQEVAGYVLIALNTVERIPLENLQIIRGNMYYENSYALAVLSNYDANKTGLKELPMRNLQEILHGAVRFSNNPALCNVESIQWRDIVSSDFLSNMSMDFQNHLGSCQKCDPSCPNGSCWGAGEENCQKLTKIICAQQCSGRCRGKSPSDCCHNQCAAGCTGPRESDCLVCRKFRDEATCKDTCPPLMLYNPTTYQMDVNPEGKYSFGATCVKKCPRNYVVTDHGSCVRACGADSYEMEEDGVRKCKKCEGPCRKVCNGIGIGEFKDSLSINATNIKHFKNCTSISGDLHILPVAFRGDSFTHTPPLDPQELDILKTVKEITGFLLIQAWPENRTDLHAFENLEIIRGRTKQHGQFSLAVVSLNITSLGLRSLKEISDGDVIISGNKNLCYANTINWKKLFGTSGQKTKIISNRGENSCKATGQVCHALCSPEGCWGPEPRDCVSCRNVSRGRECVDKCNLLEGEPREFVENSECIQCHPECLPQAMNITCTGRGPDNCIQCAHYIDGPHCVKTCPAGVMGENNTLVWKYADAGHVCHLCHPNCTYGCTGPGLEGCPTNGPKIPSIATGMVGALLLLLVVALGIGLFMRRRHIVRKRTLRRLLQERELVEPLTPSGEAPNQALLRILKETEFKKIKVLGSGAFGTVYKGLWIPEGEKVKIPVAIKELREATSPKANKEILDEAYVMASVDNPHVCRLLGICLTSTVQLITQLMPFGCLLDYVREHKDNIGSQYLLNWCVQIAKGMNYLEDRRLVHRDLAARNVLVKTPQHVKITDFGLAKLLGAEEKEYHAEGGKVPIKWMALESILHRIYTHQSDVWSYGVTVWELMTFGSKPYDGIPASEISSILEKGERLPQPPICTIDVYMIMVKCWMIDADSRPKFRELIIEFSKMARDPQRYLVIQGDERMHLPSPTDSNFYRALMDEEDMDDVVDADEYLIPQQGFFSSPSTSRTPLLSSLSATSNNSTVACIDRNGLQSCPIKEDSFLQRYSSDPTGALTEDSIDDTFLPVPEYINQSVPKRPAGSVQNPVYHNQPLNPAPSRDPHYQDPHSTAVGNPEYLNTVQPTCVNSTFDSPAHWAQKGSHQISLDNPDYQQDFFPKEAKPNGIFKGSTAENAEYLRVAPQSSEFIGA

As usually defined, the IC50 is the midpoint of a concentration-inhibition curve. Take `CC1CCc2c(sc3ncnc(Nc4ccccc4F)c23)C1` (centres unmarked) [5b, N-(2-Fluorophenyl)-7-methyl-5,6,7,8-tetrahydrobenzo[4,5]thieno[2,3-d]pyrimidin-4-amine]: the IC50 in the data set with A549 (setting [3]) was determined as 17.8 µM. In addition, the IC50 with MCF-7 (setting [4]) worked out at 22.7 µM. For the same compound, it took 0.0372 µM to reach half-maximal inhibition on EGFR^WT (IC50). This compound showed an IC50 against EGFR^T790M of 0.204 µM. Also, in the data set on A549 cells [1], the “Cell cycle distribution % G2/M” value was 38.61% and 38.61 ± 2.11 %; the “Cell cycle distribution %G1” value was 23.19% and 23.19 ± 2.18 %; the “Cell cycle distribution %S” value is 37.66% and 37.66 ± 4.19 %; the “Cell cycle distribution %Sub-G1” value was 0.54% and 0.54 ± 0.09%. Also, in the data set with A549 cells [2], the “Apoptosis Early (right bottom)” value is 17.84% and 17.84 ± 3.68%; the “Apoptosis Late (right top)” value was 45.71% and 45.71 ± 5.77 %; the “Necrosis (left top)” value is given as 2.12 ± 0.11; the “Viable (left bottom)” value turned out to be 34.33 ± 2.20. In addition, in the data set on BAX and Bcl-2 genes (control set to 1), the BAX/Bcl-2 ratio was 8.3 fold change and 8.35 ± 1.09 fold change; the “Gene expression BAX” value was 3 fold change and 2.97 ± 0.14 fold change; the “Gene expression Bcl-2” value was determined as 0.37 ± 0.06 fold change. For the same compound, in the data set on BAX and Bcl-2 genes (vs untreated cells), the “downregulation of the Bcl-2 gene” value turned out to be 3 fold. Besides, the IC50 in the data set with WI-38 was 70.1 µM. Further, in the data set on WI-38 (ratio of WI-38 IC50 values vs erlotinib), the “times safer against WI-38 than erlotinib” value is 2.5 fold.
On to `C#Cc1cccc(Nc2ncnc3cc(OCCOC)c(OCCOC)cc23)c1` [Erlotinib, reference compound], for which the IC50 amounted to 4.18 µM in the data set with A549 (setting [3]), 14.3 µM in the data set on MCF-7 (setting [4]) and 28.5 µM with WI-38.
As to `COc1ccc(Nc2ncnc3sc4c(c23)CCC(C)C4)cc1` (centres unmarked) [5c, N-(4-Methoxyphenyl)-7-methyl-5,6,7,8-tetrahydrobenzo[4,5]thieno[2,3-d]pyrimidin-4-amine], the IC50 in the data set with A549 (setting [3]) worked out at 27.1 µM; in the data set with MCF-7 (setting [4]), 30 µM.
Turning to `CC1CCc2c(sc3ncnc(NN)c23)C1` (centres unmarked) [7b, 4-Hydrazinyl-7-methyl-5,6,7,8-tetrahydro[1]benzothieno[2,3-d]pyrimidine], the IC50 in the data set on A549 (setting [3]) is 18.4 µM; in the data set on MCF-7 (setting [4]) it was 23.7 µM.
In the case of `CC1CCc2c(sc3ncnc(Nc4ccccc4S(N)(=O)=O)c23)C1` (centres unmarked) [5e, 2-((7-Methyl-5,6,7,8-tetrahydrobenzo[4,5]thieno[2,3-d]pyrimidin-4-yl)amino)benzene sulphonamide], the IC50 in the data set with A549 (setting [3]) is 19.9 µM; in the data set on MCF-7 (setting [4]), 29.2 µM.
Taken in the same sequence, the figures for `CC1CCc2c(sc3ncnc(Nc4ccc(Cl)cc4)c23)C1` (centres unmarked) [5a, N-(4-Chlorophenyl)-7-methyl-5,6,7,8-tetrahydrobenzo[4,5]thieno[2,3-d]pyrimidin-4-amine] were 20.6 µM and 29.3 µM.
In the case of `CC1CCc2c(sc3ncnc(Nc4ccc(S(N)(=O)=O)cc4)c23)C1` (centres unmarked) [5f, 4-((7-Methyl-5,6,7,8-tetrahydrobenzo[4,5]thieno[2,3-d]pyrimidin-4-yl)amino)benzene sulphonamide], the IC50 worked out at 17.5 µM with A549 (setting [3]), 21.4 µM with MCF-7 (setting [4]) and 0.0356 µM against EGFR^WT.
Turning to `CC1CCc2c(sc3ncnc(Nc4ccc(N)cc4)c23)C1` (centres unmarked) [5d, N^1-(7-Methyl-5,6,7,8-tetrahydro[1]benzothieno[2,3-d]pyrimidin-4-yl)benzene-1,4-diamine], the values for the IC50 in the data set with A549 (setting [3]) and in the data set with MCF-7 (setting [4]) were 34.8 µM and 35.5 µM, respectively.
Take `CC1CCc2c(sc3ncnc(NNC(N)=S)c23)C1` (centres unmarked) [7a, 2–(7-Methyl-5,6,7,8-tetrahydro[1]benzothieno[2,3-d]pyrimidin-4-yl)hydrazine carbothioamide]: the IC50 in the data set with A549 (setting [3]) was found to be 28.7 µM; with MCF-7 (setting [4]) it was 35.7 µM.
As for “N-((7-Methyl-5,6,7,8-tetrahydro[1]benzothieno[2,3-d]pyrimidin-4-yl)methyl) aniline [compound 6]”, the IC50 in the data set with A549 (read-out: Cell lines IC50 A549, MTT, mean of three experiments) was found to be 21.2 µM; with MCF-7 (read-out: Cell lines IC50 MCF-7, MTT, mean of three experiments) it was 26.6 µM.
